High-throughput results deposited in PubChem by several laboratories.
PKD1 kinase inh: inhibitors of human PKD1 kinase, biochemical, fluorescence polarization; Serine/threonine-protein kinase D1 (Homo sapiens), Q15139; PKD1 kinase fluorescence polarization assay; inhibition, % (concentration not given with the values); 200,000 compounds, 0.056% hits
GSH bead fluor: compound fluorescence on glutathione beads, profiling panel, artefact control, biophysical, 488/530 nm, flow cytometry. fluorescence (KMESF) at 10 µM. 190,000 compounds, 0.25% hits. GSH beads flow cytometry, compound fluorescence 488/530 nm; stronger effect = higher value; in the data active = fluorescence above about 89;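 also: glutathione beads carrying GST-tagged Bcl family fusion proteins plus one bare bead set; values are compound well signal with DMSO vehicle wells as background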
ABCB1 block: ABCB1 efflux pump inhibitors, primary screen, cell-based, multiplex, flow cytometry, ABCG2 counter-screen; ATP-dependent translocase ABCB1 (Homo sapiens), P08183; CCRF-Adr cells, JC-1 efflux; inhibition, % at 6.6 µM; 190,000 compounds, 0.067% hits; AID 1326, 2008; in the data active = inhibition above about 40%;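 also: 0% = vehicle and 100% = reference inhibitor; higher value means more JC-1 retained so stronger ABCB1 efflux block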
ABCG2 inh: ABCG2 efflux pump inhibitors, primary screen, multiplex with ABCB1, IgMXP3 cells, flow cytometry; JC-1 efflux; inhibition, % at 6.6 µM; 190,000 compounds, 0.1% hits; AID 1325, 2008;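 active = inhibition above 80%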;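 also: 0% = DMSO and 100% = nicardipine control wells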
Target sequence (Q9UNQ0 whole entry, looked up): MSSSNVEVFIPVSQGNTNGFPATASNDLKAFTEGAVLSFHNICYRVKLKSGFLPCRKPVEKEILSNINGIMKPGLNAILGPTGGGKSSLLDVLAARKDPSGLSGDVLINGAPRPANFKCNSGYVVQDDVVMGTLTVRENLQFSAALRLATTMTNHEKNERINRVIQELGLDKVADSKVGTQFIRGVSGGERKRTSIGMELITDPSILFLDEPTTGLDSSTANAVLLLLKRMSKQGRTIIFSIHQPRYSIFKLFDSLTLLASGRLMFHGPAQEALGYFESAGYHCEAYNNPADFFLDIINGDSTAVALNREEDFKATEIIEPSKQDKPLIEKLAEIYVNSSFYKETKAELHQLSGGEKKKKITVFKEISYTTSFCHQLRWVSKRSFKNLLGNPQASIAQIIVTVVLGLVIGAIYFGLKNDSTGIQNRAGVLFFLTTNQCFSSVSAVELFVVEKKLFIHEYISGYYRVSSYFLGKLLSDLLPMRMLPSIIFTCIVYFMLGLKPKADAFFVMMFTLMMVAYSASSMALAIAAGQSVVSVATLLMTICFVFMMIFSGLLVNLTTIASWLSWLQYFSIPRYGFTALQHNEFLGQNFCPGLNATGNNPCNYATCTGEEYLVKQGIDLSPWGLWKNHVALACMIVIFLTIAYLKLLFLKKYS
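System: two drug-resistant human cell lines, ABCG2 and ABCB1; controls: nicardipine high and DMSO low controls; times: 10 min exposure at 25 °C with rotation, no wash; detection: flow cytometry of retained JC-1 fluorescence; read-out basis: percent efflux inhibition, scaled nicardipine 100% to DMSO 0%; doses: one concentration, 6.6 µM final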
Avidin bead fluor: green autofluorescence of compounds with avidin beads – biophysical, 488/530 nm, flow cytometry, artefact control, profiling panel | compound fluorescence 488/530 nm; stronger effect = higher value | fluorescence (KMESF) at 10 µM | 220,000 compounds, 0.38% hits; in the data active = fluorescence above about 47
L major viab: Leishmania major promastigote growth inhibition, primary screen; AID 1063, 2008; Leishmania major promastigotes, resazurin fluorescence viability; 200,000 compounds, 9% hits; inhibition, % at 10 µM;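 also: promastigotes grown with compound for 44 hours at 28 °C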
The depositor's hits bear a star; . = not tested or not shown. This excerpt belongs to a sample that is enriched for hits. Rule as the data show it, unless noted: active = inhibition above about 50%; inactive = the rest.

SMILES	PKD1 kinase inh	GSH bead fluor	ABCB1 block	ABCG2 inh	Avidin bead fluor	L major viab
CC(C)CCN1CCN(Cc2nc3ccccc3s2)CC1CCO (configuration not stated)	10	12	0	4	27	82*
COc1ccc(NC(C)C(=O)N/N=C/c2ccc([N+](=O)[O-])s2)cc1 (configuration not stated)	-2	20	0	5	5	100*
O=C(Nc1ccccc1)c1cc(S(=O)(=O)N2CCSCC2)ccc1Cl	-8	8	1	1	15	53*
CCCCNC(=S)NNC(=O)c1ccc(Br)o1	0	12	0	9	3	-6
O=C(O)c1ccc(NS(=O)(=O)c2cc(C(=O)O)ccc2Br)cc1	8	37	0	10	12	99*
Cc1cccc(S(=O)(=O)c2c(N)n(Cc3ccco3)c3nc4ccccc4nc23)c1	6	20	0	0	4	78*
NC(=S)N/N=C/c1ccc(-c2cc(Cl)cc(Cl)c2)o1	-4	16	0	2	27	97*
COc1ccc(-c2nc(CN(CC3CCC(=O)N3)C(C)C)c(C)o2)c(C)c1C (configuration not stated)	-5	15	-1	13	10	79*
CCOC(=O)C1CCCN(Cc2ccc(OCC)cc2)C1 (configuration not stated)	-10	31	1	2	10	90*
CN1/C(=C\C=N\NC(=O)c2ccc(O)cc2)C(C)(C)c2ccccc21	4	4	1	4	11	86*
O=C(NCCCN1CCOCC1)c1ccc(Sc2ccc(Br)cc2)c([N+](=O)[O-])c1	-6	9	.	5	14	92*
Cc1nc(-c2ccccc2)cc(=O)[nH]1	-1	51	1	3	11	2
O=C(CSc1nc2ccsc2c(=O)n1Cc1ccccc1)NCC1CCCO1 (configuration not stated)	-6	15	1	6	12	12
Cc1cc(C)n(C(=O)c2sc3cc(F)ccc3c2Cl)n1	2	23	1	2	11	-7
COc1ccc(Cl)cc1-c1csc(N)n1	-2	8	0	0	5	0
Cc1nc2cc(N3CCN(C)CC3)c(NC(=O)Cc3ccccc3)cc2c(=O)n1Cc1ccccc1	2	65	1	6	9	89*
c1ccc(-c2c[n+]3c(n2-c2ccccc2)SCC3)cc1	.	.	.	.	10	.
Cc1ccc(C(=O)C[n+]2cccc3ccccc32)cc1	2	29	-4	-3	3	4
N=c1c2c(ncn1CCN1CCOCC1)Oc1ccc3ccccc3c1C2c1ccccc1 (configuration not stated)	2	11	3	12	20	99*
Cc1ccc(C(=O)N2CCN(c3ccc([N+](=O)[O-])c(NCc4cccnc4)c3)CC2)cc1	0	10	3	11	5	57*
CCC(=O)Nc1ccc(/C(C)=N/NC(=O)c2c(Br)c(C)nn2C)cc1	0	9	0	9	16	18
Cc1cccc2cc(CN(CC3CCCO3)C(=O)NC3CCCCC3)c(=O)[nH]c12 (configuration not stated)	0	15	2	4	8	7
c1ccc(Cn2nnnc2C(c2ccccc2)N2CCN(c3nc4ccccc4s3)CC2)cc1 (configuration not stated)	-17	23	6	14	5	100*
CCN(CC)S(=O)(=O)c1ccc(N2CCCCC2)c(NC(=O)c2ccncc2)c1	-2	13	0	4	9	4
CC1=NN(c2ccc(Cl)c(C(=O)O)c2)C(=O)/C1=C\c1ccc(-c2ccc(C(=O)O)cc2)o1	3	17	0	1	9	-4
SMILES	PKD1 kinase inh	GSH bead fluor	ABCB1 block	ABCG2 inh	Avidin bead fluor	L major viab
CCOC(=O)c1oc2ccc(CNCCO)c(Cl)c2c1C	-6	10	1	3	23	97*
COc1cc2c(cc1OC)CN(C(=O)COc1ccc(C)c(C)c1)CC2	-11	42	0	17	10	36
CC(C1CC1)N(Cc1ccccc1)C(=S)Nc1ccccc1 (configuration not stated)	-9	70	0	1	9	4
C/C(=N\NC(N)=O)c1cccc(Cl)c1	-7	6	1	-2	7	83*
Cc1ccc(NC(=O)c2ccc(OC(=O)CCN3C(=O)c4ccccc4C3=O)cc2)cc1	-6	10	1	3	48*	-1
Cc1cccc(C)c1NC(=O)c1c(-c2ccccc2)noc1C	0	32	6	6	8	6
O=C(NCC(c1cccnc1)N1CCN(c2ccc(F)cc2)CC1)c1ccco1 (configuration not stated)	3	20	1	1	7	72*
CN(C)CC(O)COC(c1ccccc1)c1ccccc1 (configuration not stated)	3	12	1	1	21	22
COc1ccc(CN=C2NN=C(c3cccc(OC)c3)CS2)cc1	-3	15	0	0	9	87*
CC1CCc2c(sc(NC(=O)c3ccccc3C(=O)O)c2C#N)C1 (configuration not stated)	-6	41	0	-1	64*	-9
CC(C)n1c(O)c(N=NC(=O)C2COc3ccccc3O2)c2ccccc21 (configuration not stated)	-2	15	2	9	11	10
Cc1cc(C)cc(NC2=NCC(=O)N2Cc2ccccc2)c1	6	11	0	1	16	20
CS(=O)(=O)N(CC(=O)NCc1ccco1)c1ccc(Cl)c(C(F)(F)F)c1	4	11	0	0	19	76*
COC(=O)C(C)(C)ONC(=O)Nc1ccccc1Br	-3	10	0	0	15	69*
COc1ccc(-c2cc(C(F)(F)F)nc(SCC(=O)Nc3ccc4c(c3)OCO4)n2)cc1	1	20	-1	-3	9	41
CN(c1ccccc1)S(=O)(=O)c1cccc(NC(=O)C2CC(=O)N(Cc3ccccc3)C2)c1 (configuration not stated)	.	.	.	.	8	.
CCOc1ccccc1CN1CCN(Cc2csc(C(C)=O)c2)CC1CCO (configuration not stated)	2	10	3	4	3	73*
